Measurements: ChEMBL document CHEMBL1127574, “Design and synthesis of ellipticinium salts and 1,2-dihydroellipticines with high selectivities against human CNS cancers in vitro” (1994)

Tests used:
Assay type in all cases: functional
[1] = system: RPMI-8226; test: Tested in vitro for cytotoxicity in RPMI-8226 cell line of Leukemia; conditions: Homo sapiens, read-out: Log TGI (converted)
In short: (§1)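 Compounds dissolved in DMSO, then diluted 500-fold into aqueous medium. The resulting aqueous solutions or suspensions were added to the cultured human tumour cell lines, and the cells were exposed for 48 h. Growth was read colorimetrically in one of two ways: a metabolic assay in which viable cells reduce a tetrazolium salt to a formazan dye, or a protein stain for total cellular protein.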

[2] = system: DLD-1; test: Tested in vitro for cytotoxicity in DLD-1 cell line of Colon Cancer; conditions: Homo sapiens, read-out: Log TGI (converted); in short: as §1
[3] = system: UACC-257; test: Tested in vitro for cytotoxicity in UACC-257 cell line of Melanoma; conditions: Homo sapiens, read-out: Log TGI (converted)
In short: (§2)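 Compounds dissolved in DMSO and diluted 500-fold into aqueous medium; aliquots of the resulting solutions or suspensions added to cultured human tumor cells for 48 h. Growth read colorimetrically, either by tetrazolium reduction to formazan by viable cells or by protein staining of total cellular protein.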

[4] = system: A549; test: Tested in vitro for cytotoxicity in A549/ATCC cell line of Non-Small Cell Lung Cancer; conditions: Homo sapiens, read-out: Log TGI (converted); in short: as §1
[5] = system: SK-MEL-28; test: Tested in vitro for cytotoxicity in SK-MEL-28 cell line of Melanoma; conditions: Homo sapiens, read-out: Log TGI (converted); in short: as §1
[6] = system: IGROV-1; test: Tested in vitro for cytotoxicity in IGROV1 cell lines; conditions: Homo sapiens; in short: as §1
[7] = system: 786-0; test: Tested in vitro for cytotoxicity in 786-0 cell line of Renal cancer; conditions: Homo sapiens, read-out: Log TGI (converted); in short: as §1
[8] = system: LXFL 529; test: Tested in vitro for cytotoxicity in LXFL-529 cell line of Non-Small Cell Lung Cancer; conditions: Homo sapiens, read-out: Log TGI (converted); in short: as §1
[9] = system: SN12C; test: Tested in vitro for cytotoxicity in SN12C cell line of Renal cancer; conditions: Homo sapiens, read-out: Log TGI (converted); in short: as §2
[10] = system: M19-MEL; test: Tested in vitro for cytotoxicity in M19-MEL cell line of Melanoma; conditions: Homo sapiens, read-out: Log TGI (converted); in short: as §1
[11] = system: NCI-H23; test: Tested in vitro for cytotoxicity in NCI-H23 cell line of Non-Small Cell Lung Cancer; conditions: Homo sapiens, read-out: Log TGI (converted); in short: as §1
[12] = system: HCC 2998; test: Tested in vitro for cytotoxicity in HCC2998 cell line of Colon Cancer; conditions: Homo sapiens, read-out: Log TGI (converted); in short: as §1
[13] = system: HOP-92; test: Tested in vitro for cytotoxicity in HOP-92 cell line of Non-Small Cell Lung Cancer; conditions: Homo sapiens, read-out: Log TGI (converted); in short: as §1
[14] = system: NCI-H460; test: Tested in vitro for cytotoxicity in NCI-H460 cell line of Non-Small Cell Lung Cancer; conditions: Homo sapiens, read-out: Log TGI (converted); in short: as §1
[15] = system: ACHN; test: Tested in vitro for cytotoxicity in ACHN cell line of Renal cancer; conditions: Homo sapiens, read-out: Log TGI (converted); in short: as §1
[16] = system: COLO 205; test: Tested in vitro for cytotoxicity in COLO 205 cell line of Colon Cancer; conditions: Homo sapiens, read-out: Log TGI (converted); in short: as §1
[17] = system: HCT-116; test: Tested in vitro for cytotoxicity in HCT116 cell line of Colon Cancer; conditions: Homo sapiens, read-out: Log TGI (converted); in short: as §1
[18] = system: SK-OV-3; test: Tested in vitro for cytotoxicity in SK-OV-3 cell line of Ovarian Cancer; conditions: Homo sapiens, read-out: Log TGI (converted); in short: as §2
[19] = system: NCI-H226; test: Tested in vitro for cytotoxicity in NCI-H226 cell line of Non-Small Cell Lung Cancer; conditions: Homo sapiens, read-out: Log TGI (converted); in short: as §1
[20] = system: A498; test: Tested in vitro for cytotoxicity in A498 cell line of Renal cancer; conditions: Homo sapiens, read-out: Log TGI (converted); in short: as §1
[21] = system: CCRF-CEM; test: Tested in vitro for cytotoxicity in CCRF-CEM cell line of Leukemia; conditions: Homo sapiens, read-out: Log TGI (converted); in short: as §1
[22] = system: NCI-H522; test: Tested in vitro for cytotoxicity in NCI-H522 cell line of Non-Small Cell Lung Cancer; conditions: Homo sapiens, read-out: Log TGI (converted); in short: as §1
[23] = system: SF-268; test: Tested in vitro for cytotoxicity in SF-268 cell lines; conditions: Homo sapiens; in short: as §1
[24] = system: UACC-62; test: Tested in vitro for cytotoxicity in UACC-62 cell line of Melanoma; conditions: Homo sapiens, read-out: Log TGI (converted); in short: as §2
[25] = system: SR; test: Tested in vitro for cytotoxicity in SR cell line of Leukemia; conditions: Homo sapiens, read-out: Log TGI (converted); in short: as §2
[26] = system: SNB-75; test: Tested in vitro for cytotoxicity in SNB-75 cell line of CNS Cancer; conditions: Homo sapiens, read-out: Log TGI (converted); in short: as §2
[27] = system: NCI-H322M; test: Tested in vitro for cytotoxicity in NCI-H322M cell line of Non-Small Cell Lung Cancer; conditions: Homo sapiens, read-out: Log TGI (converted); in short: as §1
[28] = system: OVCAR-8; test: Tested in vitro for cytotoxicity in OVCAR-8 cell line of Ovarian Cancer; conditions: Homo sapiens, read-out: Log TGI (converted); in short: as §1
[29] = system: IGROV-1; test: Tested in vitro for cytotoxicity in IGROV1 cell line of Ovarian Cancer; conditions: Homo sapiens, read-out: Log TGI (converted); in short: as §1
[30] = system: SK-MEL-5; test: Tested in vitro for cytotoxicity in SK-MEL-5 cell line of Melanoma; conditions: Homo sapiens, read-out: Log TGI (converted); in short: as §2
[31] = system: Malme-3M; test: Tested in vitro for cytotoxicity in MALME-3M cell line of Melanoma; conditions: Homo sapiens, read-out: Log TGI (converted); in short: as §1

COc1ccc2[nH]c3c(C)c4c(c(C)c3c2c1)CN(C)C=C4
TGI [1]: > 100 µM | TGI [2]: 20 µM | TGI [3]: 20 µM | TGI [4]: 50.1 µM | TGI [5]: 12.6 µM | GI50 [6]: 1.68 µM | TGI [7]: 12.6 µM | TGI [8]: 5.01 µM | TGI [9]: 0.794 µM | TGI [10]: 2.51 µM | TGI [11]: 3.98 µM | TGI [12]: 12.6 µM | TGI [13]: 25.1 µM | TGI [14]: 10 µM | TGI [15]: 63.1 µM | TGI [16]: 5.01 µM | TGI [17]: 15.8 µM | TGI [18]: 63.1 µM | TGI [19]: 0.794 µM | TGI [20]: 63.1 µM | TGI [21]: 15.8 µM | TGI [22]: 5.01 µM | GI50 [23]: 0.186 µM | TGI [24]: 20 µM | TGI [25]: 63.1 µM | TGI [26]: 0.794 µM | TGI [27]: 15.8 µM | TGI [28]: 15.8 µM | TGI [29]: 39.8 µM | TGI [30]: 10 µM | TGI [31]: 5.01 µM
